Experimental data gathered from unrelated publications.
Sample: plasma

SMILES | species | route | dose | notes | AUC(0-t)
FC(F)(F)c1ccc(CNc2ccc(Cc3c[nH]c4ncc(Cl)cc34)cn2)cn1 | human | oral | 1000 mg | multiple doses, patients | 14000 ng·h/mL
OC[C@H]1O[C@@H](c2ccc(Cl)c(Cc3ccc(O[C@H]4CCOC4)cc3)c2)[C@H](O)[C@@H](O)[C@@H]1O | human | oral | 25 mg | single dose | 4.31 µM·h
CO[C@H]1CC[C@H](N2C(=O)CNc3ncc(-c4ccc(C(C)(C)O)nc4)nc32)CC1 | human | oral | 45 mg | patients | 1500 ng·h/mL
COCCOc1cnc2ccn([C@H](C)c3nnc4c(F)cc(-c5cnn(C)c5)cn34)c(=O)c2c1 | human | oral | 100 mg | multiple doses, once daily, patients | 17300 ng·h/mL
COc1cc(N2CCC(N3CCN(C)CC3)CC2)ccc1Nc1ncnc(Nc2ccccc2S(=O)(=O)C(C)C)n1 | human | oral | 75 mg | multiple doses, patients | 3810 ng·h/mL
CC(C)(O)c1ccccc1-c1ccc2[nH]c(/C=C/c3ccc(C(F)(F)F)cc3)nc2c1 | male human | oral | 1 mg | single dose, fasted | 83 ng·h/mL
Cc1nc(NC(=O)N2CCC[C@H]2C(N)=O)sc1-c1ccnc(C(C)(C)C(F)(F)F)c1 | human | oral | 180 mg | patients | 15500 ng·h/mL
C[C@@]1(c2cc(NC(=O)c3ccc(C#N)cn3)ccc2F)C=CSC(N)=N1 | human | oral | 90 mg | single dose | 8800 ng·h/mL
COc1ccc([C@@H]2CN(C(=O)[C@@H](O)CO)C[C@@]2(C)[C@@H](C)O)cc1OC1CN(c2ccc(C)cn2)C1 | human | oral | 1.5 mg | single dose, healthy volunteers | 467 ng·h/mL
CO[C@@H]1[C@H](OC(=O)N2CC(CCN3CCOCC3)C2)CC[C@]2(CO2)[C@H]1[C@@]1(C)O[C@@H]1CC=C(C)C | human | subcutaneous | 3.6 mg | single dose, healthy volunteers | 10.4 ng·h/mL
CC(C)n1cc(C#N)c2cc(-n3cc(C(=O)O)cn3)ccc21 | human | oral | 50 mg | single dose, fasted, healthy volunteers | 6980 ng·h/mL
